Source: PubChem BioAssay
The list is not random: actives were taken first. Their share in the collection is about 1.5%.
bCat nuc transl: alters nuclear translocation of beta-catenin in HeLa cells; immunofluorescence imaging; hit rate 0.3% among 190,000; nuclear translocation activity, % at 5 µM;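 active = nuclear translocation activity above 50% at 5 µM, with a well cell count of 50 or more; inconclusive = wells under 50 cells across six images, flagged as toxic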;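 note: per-cell ratio of nuclear to cytoplasmic median beta-catenin stain intensity; plate controls were DMSO negative control for no effect and GSK-3 inhibitor IX positive control for full effect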
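System: HeLa cells, endogenous beta-catenin; compound dosing: 5 µM primary single dose, 0.1% DMSO, 0.02–20 µM confirmation series; incubation: 24 h compound exposure at 37°C, 5% CO2; signal: beta-catenin immunofluorescence imaging with DAPI; evaluation: % activation, nuclear-to-cytoplasmic median beta-catenin signal ratio per cell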
TbHK1 inh: T. brucei hexokinase 1 inhibition. hit rate 0.11% among 220,000. inhibition, % at 10 µM. AID 1430. recombinant TbHK1, G6PDH-coupled NADH A340;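 active = inhibition of 50% or more in the single-dose primary screen; inactive = inhibition below 50%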
Rad51 HR inh: blocks human Rad51 in homologous recombination; Q06609; hRad51 DNA strand exchange, fluorescence dequenching; inhibition, % at 10 µM; hit rate 0.085% among 200,000; AID 1385;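 active = inhibition above 40% at the single screening dose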;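 note: 0% = DMSO control wells and 100% = blanks with heterologous ssDNA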
Target sequence (Q06609 whole entry, looked up): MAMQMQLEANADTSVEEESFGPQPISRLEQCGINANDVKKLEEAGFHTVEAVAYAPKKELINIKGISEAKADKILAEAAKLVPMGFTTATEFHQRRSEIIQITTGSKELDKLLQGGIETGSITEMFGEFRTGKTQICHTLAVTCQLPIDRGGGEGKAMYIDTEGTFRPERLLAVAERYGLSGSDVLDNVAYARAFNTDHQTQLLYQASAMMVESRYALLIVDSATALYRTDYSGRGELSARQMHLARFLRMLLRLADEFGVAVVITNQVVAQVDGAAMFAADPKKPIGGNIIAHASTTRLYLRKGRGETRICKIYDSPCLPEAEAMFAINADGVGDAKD
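Test system: preformed human Rad51 ssDNA filaments. Compound dosing: single dose, 10 µM final compound. Incubation: filaments 15 min 37 °C, then compound 30 min. Technique: FRET fluorescence dequenching, excitation 485 nm, emission 520 nm. Read-out basis: percent inhibition from fluorescence, normalised to plate control and blank means. Benchmarks: plate controls and plate blanks.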
Dynein transport: dynein cargo transport inhibition; hit rate 0.47% among 220,000; 3617.4 mouse cells, GR-EGFP nuclear translocation imaging; test concentration mostly 20 µM; stimulated with dexamethasone, 1 µM; hits give low values; z-score, hits read low;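 active = plate z-score of nuclear minus cytoplasmic receptor signal below a set negative limit, without overly bright fluorescence or cell loss, cut at about -3.5 in these data, passing the limit was not always enough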;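 note: z-score of nuclear minus cytoplasmic ring GR-EGFP intensity difference per well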
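Also added: dexamethasone, 1.0 µM final. Medium: tet-free, stripped-serum medium. Detection: fixed, Hoechst-stained cells imaged at 10x for EGFP. Read-out: nuclear-to-cytoplasmic GR-EGFP distribution per well. Times: induction 48 h, compound 1 h, agonist 30 min.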
MT stabilize HCS: microtubule stabilizers in HeLa cells | % tubulin-high responders, % at 10 µM | HeLa tubulin immunostaining HCS, 24 h; share of cells brighter than vehicle mean+2SD | AID 2205 | hit rate 0.83% among 200,000;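 active = plate Z-score above 3 for both tubulin-high and condensed-nucleus cell shares, with cell loss under 80%, at 10 µM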;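 note: anti alpha tubulin signal scored within the nucleus-defined area of each cell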
G6PDH ctr: inhibits Leuconostoc G6PDH, counter-screen for TbHK1 inhibitors; shares compounds with TbHK1 inh; purified G6PDH, NADH absorbance, 1 h; inhibition, % at 10 µM; hit rate 7% among 210; AID 2516;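 active = at least 50% inhibition in the glucose-6-phosphate dehydrogenase coupled counterscreen; inconclusive = no clear call, values can overlap the other calls; inactive = inhibition below 50%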
TbHK1 rescreen: confirmation of Trypanosoma brucei hexokinase 1 inhibitors; recombinant TbHK1, G6PDH-coupled NADH A340 absorbance; hit rate 10% among 210; inhibition, % at 10 µM; shares compounds with TbHK1 inh;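 active = inhibition of at least 50% in both of the two screening runs; inconclusive = at least 50% in one run, below 50% in the other; inactive = inhibition below 50% in both runs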;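 note: 0% and 100% set by the maximum and minimum signal control wells on each plate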
Starred values were filed as active, the others as inactive; ? = inconclusive; · = no result shown.

SMILES | bCat nuc transl | TbHK1 inh | Rad51 HR inh | Dynein transport | MT stabilize HCS | G6PDH ctr | TbHK1 rescreen
CC(C)N(C(=O)c1ccc(C(=O)Nc2ccc([N+](=O)[O-])cc2)cc1)C(C)C | 0 | 56* | -34 | 2 | 3 | 4 | -2
CCOC(=O)c1c(NC(=O)Nc2ccc(Cl)cc2)sc(C)c1C | 0 | -7 | 3 | -0.33 | 2 | · | ·
CCOC(=O)c1[nH]c2c(c1C)C(=O)CC(c1ccc(OC)c(OC)c1)C2 (stereo unspecified) | -1 | 6 | 5 | -1.3 | 4 | · | ·
C=CCn1c(SCC(=O)NCC(=O)OCC)nnc1-c1ccccn1 | -9 | 50* | -2 | -0.28 | 5 | 3 | 1
CN(CCO)C(=O)CCC(=O)Nc1ccc(S(N)(=O)=O)cc1 | -8 | 60* | -3 | -0.33 | 4 | -1 | 6
O=c1[nH]c(CS(=O)(=O)c2ccccc2)nc2ccccc12 | 0 | -3 | -7 | 0.25 | 3 | · | ·
S=C(Nc1cccc(Cl)c1)N(CCCN1CCCC1)Cc1cccn1Cc1ccc(Cl)cc1 | 0 | 51* | -6 | 0.55 | 4 | 41 | 13
c1ccc(-c2cccc(-c3ccccn3)n2)nc1 | -1 | 9 | 4 | -0.35 | 8 | · | ·
O=C(O)COc1ccccc1C(Nc1ccccn1)c1cc(Cl)c2cccnc2c1O (stereo unspecified) | -1 | 76* | -9 | 0.54 | 3 | -42 | 28
Cc1cc2nc3ccc(=[N+](C)C)cc-3sc2cc1N | 1 | 66* | 3 | -2.8 | · | 126* | 77*
CC(C)(C)c1ccc(C(=O)N2CCC(C(=O)NCCC3=CCCCC3)CC2)cc1 | 0 | 1 | -5 | 1.4 | 2 | · | ·
CCOC(=O)NC(NC(=O)OCC)C(=O)c1ccccc1 | -2 | 65* | -1 | 0.15 | 4 | -5 | -1
CC(C)CCOc1ccc(-c2c(=O)n(OCc3ccc([N+](=O)[O-])cc3)c3ccccc3[n+]2[O-])cc1 | -1 | -4 | 1 | -0.37 | 1 | · | ·
O=C1CSC(=S)N1/N=C/c1ccc(O)c(O)c1O | 0 | 50* | -9 | 0.39 | · | -49 | 35
CO/N=C\CC(=O)Nc1ccc(F)cc1 | -3 | 5 | 0 | -0.36 | 3 | · | ·
OC(COCc1ccccc1)CN1CCCC1 (stereo unspecified) | -8 | 60* | -1 | 0.19 | 7 | -4 | -7
CCCCCC(C(=O)O)C(C)CC(=O)NC1CCCCC1 (stereo unspecified) | 0 | 63* | -1 | 0.78 | 4 | -20 | -7
CCN(CC)c1c([N+](=O)[O-])c(=O)n(C)c2ccccc12 | -1 | -13 | 28 | -0.63 | 3 | · | ·
Cc1n[nH]c(=O)nc1NC(C)c1ccccc1 (stereo unspecified) | · | 51* | -3 | 1.8 | 2 | -2 | 2
CCOC(=O)c1ccc(N2C(=O)CC(Nc3ccc(O)cc3)C2=O)cc1 (stereo unspecified) | -1 | -12 | 2 | -1.5 | · | · | ·
COc1cc(CCC(=O)OCC(N)=O)cc(OC)c1OC | 0 | 56* | -5 | 1 | 3 | -6 | -5
COc1ccc(CC(=O)OC(C)CN2CCCC2)cc1 (stereo unspecified) | -3 | 56* | 2 | 3 | 9 | 0 | -3
CCOc1ccc(-n2c(=O)[nH]c3sc4c(c3c2=O)CCCC4)cc1 | -2 | 10 | -6 | 1.5 | 3 | · | ·
c1ccc(CNc2c3c(nc4ncnn24)CCCC3)nc1 | -2 | 0 | 8 | 2.9 | 6 | · | ·
Cc1cc(C)n(/N=C/c2ccccc2)c(=O)c1C#N | -3 | -28 | -2 | 0.52 | 4 | · | ·
SMILES | bCat nuc transl | TbHK1 inh | Rad51 HR inh | Dynein transport | MT stabilize HCS | G6PDH ctr | TbHK1 rescreen
NC(Cc1cccc2nsnc12)C(=O)O (stereo unspecified) | -3 | 58* | -1 | -0.016 | 4 | -18 | -7
N#C/C(=C\c1ccc(OC(F)F)cc1)C(=O)N1CCCCC1 | -2 | -10 | -5 | -0.22 | · | · | ·
CCS(=O)(=O)c1ccc(O)c(NC(=O)Nc2ccccc2)c1 | 0 | 50* | 6 | 2.1 | 4 | -3 | 2
O=C(Nc1sc2c(c1C(=O)NCC1CCCO1)CCCC2)c1cccs1 (stereo unspecified) | -2 | -4 | -2 | -0.58 | 1 | · | ·
CC1=C(C(=O)OC(C)C)C(c2ccc(Br)s2)NC(=O)N1 (stereo unspecified) | · | 1 | 0 | -1 | 2 | · | ·
O=C(O)C(Cc1ccccc1)N1C(=O)/C(=C/C=C/c2ccco2)SC1=S (stereo unspecified) | -3 | 51* | -114 | -0.072 | · | -71 | 40
CC(C)(C)NC(=S)N/N=C/c1c(Cl)cccc1Cl | 3 | -21 | 17 | 0.7 | · | · | ·
CN(C)S(=O)(=O)c1cccc(NC(=S)NN=C(Cc2ccccc2)Cc2ccccc2)c1 | 1 | 51* | 4 | -0.56 | 2 | 13 | -4
Clc1ccsc1-c1csc(-c2cccnc2)n1 | · | -8 | -9 | -0.96 | 11 | · | ·
COc1ccccc1C(=O)NC(CCSC)C(=O)OCC(=O)c1ccc[nH]1 (stereo unspecified) | -4 | 1 | 2 | -0.82 | 3 | · | ·
CC(=O)Nc1nnc(SCC(=O)c2ccc(F)cc2)s1 | 1 | 3 | 4 | 0.62 | 2 | · | ·
CCOC(=O)Cc1csc(-n2sc3ccccc3c2=O)n1 | · | 66* | -5 | -0.35 | 3 | -22 | 69*
CSc1nc2n(n1)C(c1cc(Br)ccc1F)C(C(=O)N(C)C)=C(C)N2 (stereo unspecified) | 2 | 63* | 0 | -0.79 | 6 | -6 | -7
COc1ccc(CCN2C(=S)N(c3ccc(Cl)cc3)C(=O)C2CC(N)=O)cc1OC (stereo unspecified) | -2 | -9 | 17 | 0.51 | · | · | ·
COCCN(CCOC)Cc1c(C)[nH]c2ccccc2c1=O | 0 | 0 | -1 | -1.1 | 3 | · | ·
COC(=O)C1=C(C)NC2=C(C(=O)c3ccccc32)C1c1cccc(OC)c1 (stereo unspecified) | 1 | -17 | · | -1.4 | · | · | ·
CCCCc1ccc(/C=C2/C(=O)ON=C2c2ccccc2)s1 | · | 55* | · | 0.61 | 2 | -37 | 55*
COc1ccc(Nc2nc3ccc(C)cc3cc2C#N)c(OC)c1 | -2 | 2 | -17 | 1.1 | 7 | · | ·
COc1ccc(NC(=O)C2CC(=O)N(c3cccc(C)c3C)C2)cc1 (stereo unspecified) | -6 | 56* | 5 | -0.84 | 4 | -6 | -1
CN(c1ccc(C(=O)NCc2ccccc2)cc1)S(C)(=O)=O | -1 | 7 | 5 | 0.096 | 3 | · | ·
Cc1ccc(Oc2ncc(CN3CCOCC3)s2)cc1 | · | -3 | -2 | 2.2 | 4 | · | ·
CCNC(=O)NC(=O)CSc1ccc(NC(C)=O)cc1 | -8 | 74* | -2 | 0.73 | 6 | -7 | 0
